In ChEMBL document CHEMBL1817559, “Synthesis and biological evaluation of HQCAs with aryl or benzyl substituents on N-1 position as potential HIV-1 integrase inhibitors” (Bioorg Med Chem, 2011):

Key:
[1] = tested on: Human immunodeficiency virus 1; test: Antiviral activity against wild type HIV1 LAI-3B infected in human C8166 cells assessed as inhibition of virus-induced cytopathic effect by MTT assay; format: functional, organism-based; details: Human immunodeficiency virus 1, LAI-3B
Method in brief: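 C8166 cells infected with wild-type HIV-1 LAI (strain IIIB); EC50 = concentration protecting cells from viral cytopathogenicity by 50%, read by MTT; means of at least two separate experiments.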

[2] = Selectivity index, ratio of CC50 for human C8166 cells to EC50 for wild type HIV1 LAI-3B; format: toxicity, cell-based; details: read-out: Ratio CC50/EC50
Method in brief: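 Ratio CC50/EC50, where CC50 is from MTT viability of uninfected C8166 cells and EC50 is 50% protection of wild-type HIV-1 IIIB-infected C8166 cells from cytopathogenicity (MTT); inputs are means of at least two experiments.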

[3] = Cytotoxicity against human C8166 cells by MTT assay; format: cell-based
Method in brief: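 Normal uninfected C8166 cells; MTT viability readout; CC50 = concentration reducing viability by 50%; means of at least two separate experiments.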

[4] = tested on: Human immunodeficiency virus 1; test: Antiviral activity against HIV1 A17 harboring reverse transcriptase Y181C mutant infected in human C8166 cells assessed as inhibition of virus-induced cytopathic effect by MTT assay; format: functional, organism-based; details: Human immunodeficiency virus 1, A17, C8166
Method in brief: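 C8166 cells infected with mutant HIV-1 strain A17; protection from viral cytopathogenicity read by MTT. EC50 is the compound concentration that protects cells from viral cytopathic effect by 50%. Values are means of at least two separate experiments.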

Structure (SMILES)	EC50 [1] [µM]	selectivity ratio [2]	CC50 [3] [µM]	EC50 [4] [µM]
O=C(O)c1cn(-c2ccccc2)c2ccc(Cc3cccc(Cl)c3F)c(O)c2c1=O	308	1.26	388	–
Cc1cccc(-n2cc(C(=O)O)c(=O)c3c(O)c(Cc4cccc(Cl)c4F)ccc32)c1	20.5	3.49	71.5	43.7
Cc1ccc(-n2cc(C(=O)O)c(=O)c3c(O)c(Cc4cccc(Cl)c4F)ccc32)cc1	3.58	54.2	194	67.9
Cc1ccc(-n2cc(C(=O)O)c(=O)c3c(O)c(Cc4cccc(Cl)c4F)ccc32)cc1C	24.9	12.7	316	32.8
O=C(O)c1cn(-c2ccc(Br)cc2)c2ccc(Cc3cccc(Cl)c3F)c(O)c2c1=O	7.12	11.9	85	33.2
O=C(O)c1cn(Cc2ccccc2)c2ccc(Cc3ccccc3F)c(O)c2c1=O	20.9	7.49	156	51.2
O=C(O)c1cn(Cc2ccccc2)c2ccc(Cc3cccc(Cl)c3F)c(O)c2c1=O	3.17	6.42	20.3	17.9
Cc1ccc(Cn2cc(C(=O)O)c(=O)c3c(O)c(Cc4cccc(Cl)c4F)ccc32)cc1	5.55	46	256	29.2
O=C(O)c1cn(Cc2ccccc2F)c2ccc(Cc3ccccc3F)c(O)c2c1=O	6.46	10.4	67.1	27.2
O=C(O)c1cn(Cc2ccccc2F)c2ccc(Cc3cccc(Cl)c3F)c(O)c2c1=O	3.27	13.7	44.9	24.2
O=C(O)c1cn(Cc2cccc(F)c2)c2ccc(Cc3cccc(Cl)c3F)c(O)c2c1=O	4.93	14	69	19.1
O=C(O)c1cn(Cc2ccc(F)cc2)c2ccc(Cc3cccc(Cl)c3F)c(O)c2c1=O	9.34	7.04	65.8	22.5
O=C(O)c1cn(Cc2ccc(F)c(F)c2)c2ccc(Cc3cccc(Cl)c3F)c(O)c2c1=O	5.74	12.4	71.4	24.2
CC(C)[C@@H](CO)n1cc(C(=O)O)c(=O)c2c(O)c(Cc3cccc(Cl)c3F)ccc21	–	–	–	0.085
COc1cc2c(cc1Cc1cccc(Cl)c1F)c(=O)c(C(=O)O)cn2[C@H](CO)C(C)C [ELVITEGRAVIR]	–	–	–	0.001
